Two compounds from ChEMBL document CHEMBL1144933, “Novel bioactive and stable neurotensin peptide analogues capable of delivering radiopharmaceuticals and molecular beacons to tumors” (J Med Chem, 2003) can be followed below.

pIC50: −log10 of the molar value. Where a SMILES comes first, the peptide text is derived from it. [ ]: non-standard residue; d: D form. The star is where a group is joined. Gly(1-amidinopiperidin-4-yl) = N=C(N)N1CCC([C@H](N)C(=O)O)CC1; FITC = O=C1OC2(c3ccc(O)cc3Oc3cc(O)ccc32)c2ccc(NC(=S)*)cc21; DTPA = O=C(O)CN(CCN(CC(=O)O)CC(=O)O)CCN(CC(=O)O)CC(=O)*; Gly(piperidin-4-yl) = N[C@H](C(=O)O)C1CCNCC1; Tle = CC(C)(C)[C@H](N)C(=O)O

In series [1] the test system is Mus musculus. The series is described as follows: Biodistribution of [111In]-DTPA-NT in HT-29 tumor implanted SCID mice pancreas at 4 hr postinjection LSA administration. The conditions noted are these: in vivo. The series is classed as ADME, organism-based. The method in brief:
(§1)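 Receptor-blocking (low specific activity) arm in male SCID mice with s.c. HT29 flank xenografts of about 0.3 g. Two animals received the same activity (10 μCi, jugular vein) diluted with cold NT to 0.5 Ci/mmol. Tissues were collected after cervical dislocation, radioassayed, and expressed as %ID/g.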

The test system of series [2] is Mus musculus. The series is described as follows: Biodistribution of [111In]-DTPA-NT in HT-29 tumor implanted SCID mice spleen at 1 hr postinjection. The series is classed as ADME, organism-based. As to conditions: in vivo. An outline of the steps: (§2)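 Male SCID mice bore HT29 xenografts from 1 × 10^6 cells given s.c. in both rear flanks. Tumours reached about 0.3 g by day 14. Under Metofane anaesthesia, mice received 20 μL (10 μCi) of 111In-DTPA-NT analogue (1400 Ci/mmol) via the jugular vein. Groups of n = 3 were killed by cervical dislocation at 1 and 4 h. Blood and tissues were gamma-counted and reported as %ID/g ± SE.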

Series [3] has as its system Mus musculus. Description: Biodistribution of [111In]-DTPA-NT in HT-29 tumor implanted SCID mice spleen at 4 hr postinjection LSA administration. The series is classed as ADME, organism-based. The conditions noted are these: in vivo. The method in brief: as §1
Series [4] concerns Mus musculus. Description: Biodistribution of [111In]DTPA-NT in HT-29 tumor implanted SCID mice tumor at 1 h postinjection. The series is classed as ADME, organism-based. As to conditions: in vivo. An outline of the steps:
as §2

Series [5] deals with Mus musculus. Description: Biodistribution of [111In]-DTPA-NT in HT-29 tumor implanted SCID mice tumor at 4 hr postinjection. The series is classed as ADME, organism-based. The conditions noted are these: in vivo. An outline of the steps: as §2
Series [6] deals with Mus musculus. The series is described as follows: Biodistribution of [111In]DTPA-NT in HT-29 tumor implanted SCID mice tumor at 4 h postinjection LSA administration. The series is classed as ADME, organism-based. As to conditions: in vivo. The method in brief:
as §1

In series [7] the test system is Mus musculus. The series is described as follows: Biodistribution of [111In]DTPA-NT in HT-29 tumor implanted SCID mice blood at 1 h postinjection. The series is classed as ADME, organism-based. As to conditions: in vivo. An outline of the steps: as §2
The subject of series [8] is Mus musculus. The series is described as follows: Biodistribution of [111In]DTPA-NT in HT-29 tumor implanted SCID mice blood at 4 h postinjection. The series is classed as ADME, organism-based. The conditions noted are these: in vivo. An outline of the steps: as §2
The subject of series [9] is Mus musculus. Description: Biodistribution of [111In]-DTPA-NT in HT-29 tumor implanted SCID mice blood at 4 hr postinjection LSA administration. The series is classed as ADME, organism-based. The conditions noted are these: in vivo. The method in brief:
as §1

Series [10] deals with Mus musculus. The series is described as follows: Biodistribution of [111In]DTPA-NT in HT-29 tumor implanted SCID mice kidneys at 1 h postinjection. The series is classed as ADME, organism-based, Kidney. As to conditions: in vivo. The method in brief:
as §2

The subject of series [11] is Mus musculus. Description: Biodistribution of [111In]DTPA-NT in HT-29 tumor implanted SCID mice kidneys at 4 h postinjection. The series is classed as ADME, organism-based, Kidney. As to conditions: in vivo. An outline of the steps: as §2
Series [12] deals with Mus musculus. The series is described as follows: Biodistribution of [111In]-DTPA-NT in HT-29 tumor implanted SCID mice kidneys at 4 hr postinjection LSA administration. The series is classed as ADME, organism-based, Kidney. The conditions noted are these: in vivo. An outline of the steps: as §1
The subject of series [13] is Mus musculus. The series is described as follows: Biodistribution of [111In]DTPA-NT in HT-29 tumor implanted SCID mice liver at 1 h postinjection. The series is classed as ADME, organism-based. The conditions noted are these: in vivo. An outline of the steps: as §2
Series [14] has as its system Mus musculus. Description: Biodistribution of [111In]DTPA-NT in HT-29 tumor implanted SCID mice liver at 4 h postinjection. As to conditions: in vivo. The series is classed as ADME, organism-based. The method in brief: as §2
Series [15] relates to Mus musculus. The series is described as follows: Biodistribution of [111In]-DTPA-NT in HT-29 tumor implanted SCID mice liver at 4 hr postinjection LSA administration. The series is classed as ADME, organism-based. The conditions noted are these: in vivo. The method in brief: as §1
Series [16] relates to Mus musculus. The series is described as follows: Biodistribution of [111In]DTPA-NT in HT-29 tumor implanted SCID mice muscle at 1 h postinjection. The series is classed as ADME, organism-based, Muscle tissue. The conditions noted are these: in vivo. The method in brief:
as §2

Series [17] relates to Mus musculus. Description: Biodistribution of [111In]DTPA-NT in HT-29 tumor implanted SCID mice muscle at 4 h postinjection. The series is classed as ADME, organism-based, Muscle tissue. The conditions noted are these: in vivo. An outline of the steps:
as §2

The test system of series [18] is Mus musculus. The series is described as follows: Biodistribution of [111In]-DTPA-NT in HT-29 tumor implanted SCID mice muscle at 4 hr postinjection LSA administration. The series is classed as ADME, organism-based, Muscle tissue. As to conditions: in vivo. An outline of the steps: as §1
The test system of series [19] is Mus musculus. Description: Biodistribution of [111In]DTPA-NT in HT-29 tumor implanted SCID mice pancreas at 1 h postinjection. The series is classed as ADME, organism-based. The conditions noted are these: in vivo. The method in brief:
as §2

Series [20] relates to Mus musculus. The series is described as follows: Biodistribution of [111In]-DTPA-NT in HT-29 tumor implanted SCID mice pancreas at 4 h postinjection. The series is classed as ADME, organism-based. The conditions noted are these: in vivo. An outline of the steps: as §2
Series [21] deals with Neurotensin receptor type 1 (Homo sapiens, UniProt P30989). The series is described as follows: Binding affinity towards neurotensin receptor in membranes prepared from HT-29 cell line, relative to [111In]-labeled neurotensin peptide.
Series [22] concerns Mus musculus. Description: Biodistribution of [111In]DTPA-NT in HT-29 tumor implanted SCID mice spleen at 4 h postinjection. As to conditions: in vivo. The series is classed as ADME, organism-based. An outline of the steps: as §2

Chain of Neurotensin receptor type 1 (P30989 whole entry): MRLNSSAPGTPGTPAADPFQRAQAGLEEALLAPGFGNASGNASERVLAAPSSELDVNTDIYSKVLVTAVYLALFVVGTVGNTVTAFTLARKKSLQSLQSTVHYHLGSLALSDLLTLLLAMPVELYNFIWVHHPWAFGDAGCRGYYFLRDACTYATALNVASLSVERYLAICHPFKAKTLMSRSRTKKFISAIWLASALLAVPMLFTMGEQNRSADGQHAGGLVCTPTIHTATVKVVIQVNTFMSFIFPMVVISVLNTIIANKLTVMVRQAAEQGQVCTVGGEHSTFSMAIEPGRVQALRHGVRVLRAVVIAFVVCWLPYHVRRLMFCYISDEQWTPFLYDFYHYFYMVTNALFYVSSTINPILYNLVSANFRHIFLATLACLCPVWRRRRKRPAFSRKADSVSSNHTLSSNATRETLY

Turning to `CC(C)C[C@H](NC(=O)[C@@H](NC(=O)[C@H](Cc1ccc(O)cc1)NC(=O)[C@@H]1CCCN1C(=O)[C@H](CCCN=C(N)N)NC(=O)[C@@H](NC(=O)[C@@H]1CCCN1C(=O)[C@@H](NC(=O)CN(CCN(CCN(CC(=O)O)CC(=O)O)CC(=O)O)CC(=O)O)C1CCNCC1)C1CCN(C(=N)N)CC1)C(C)(C)C)C(=O)O` ({DTPA}-[Gly(piperidin-4-yl)]P[Gly(1-amidinopiperidin-4-yl)]RPY[Tle]L-OH), the ID/g tissue in the series on Mus musculus [1] turned out to be 0.051%; with Mus musculus [2], 0.18%; with Mus musculus [3], 0.088%; in the series with Mus musculus [4] it was 2.831%; in the series with Mus musculus [5], 2.177%; with Mus musculus [6] it was 0.263%. For the same compound, the ID/g tissue with Mus musculus [7] came to 0.416%; in the series on Mus musculus [8] it was 0.03%; in the series with Mus musculus [9], 0.027%; in the series with Mus musculus [10] it was 6.141%; in the series on Mus musculus [11], 4.841%; in the series on Mus musculus [12], 5.725%. The ID/g tissue in the series on Mus musculus [13] is 0.203%; in the series with Mus musculus [14], 0.133%; in the series on Mus musculus [15], 0.168%; in the series on Mus musculus [16] it was 0.092%; with Mus musculus [17], 0.021%; in the series with Mus musculus [18], 0.03%. Further, the ID/g tissue with Mus musculus [19] turned out to be 0.152%; in the series with Mus musculus [20] it was 0.03%; with Mus musculus [22] it was 0.085%. The pIC50 in series [21] was 9.52.
In series [21] (ht-29), `CC(C)C[C@H](NC(=O)[C@@H](NC(=O)[C@H](Cc1ccc(O)cc1)NC(=O)[C@@H]1CCCN1C(=O)[C@H](CCCN=C(N)N)NC(=O)[C@@H](NC(=O)[C@@H]1CCCN1C(=O)[C@@H](NC(=S)Nc1ccc2c(c1)C(=O)OC21c2ccc(O)cc2Oc2cc(O)ccc21)C1CCNCC1)C1CCN(C(=N)N)CC1)C(C)(C)C)C(=O)O` ({FITC}-[Gly(piperidin-4-yl)]P[Gly(1-amidinopiperidin-4-yl)]RPY[Tle]L-OH) had a negative logarithm of the IC50 (pIC50) of 9.30.
